Key:
[1] = tested on: K562; test: Antiproliferative activity against human K562 cells assessed as cell growth inhibition at 10 uM incubated for 48 hrs by sulforhodamine B assay relative to control; assay type: functional
Outline: (§1)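 NCI-60 single-dose screen at 10^-5 M. Cells grown in RPMI 1640 with 5% FBS and 2 mM L-glutamine, plated at 5,000–40,000 cells/well, and preincubated 24 h. Drug (DMSO stock) added and incubated 48 h at 37 °C, 5% CO2. Adherent cells fixed with cold TCA, stained with 0.4% SRB in 1% acetic acid, dye solubilized in 10 mM trizma base, A515 read. Percent growth taken against time-zero and untreated control.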

[2] = tested on: RPMI-8226; test: Antiproliferative activity against human RPMI-8226 cells assessed as cell growth inhibition at 10 uM incubated for 48 hrs by sulforhodamine B assay relative to control; assay type: functional; outline: as §1
[3] = tested on: OVCAR-8; test: Antiproliferative activity against human OVCAR-8 cells assessed as cell growth inhibition at 10 uM incubated for 48 hrs by sulforhodamine B assay relative to control; assay type: functional; outline: as §1
[4] = tested on: BT-549; test: Antiproliferative activity against human BT-549 cells assessed as cell growth inhibition at 10 uM incubated for 48 hrs by sulforhodamine B assay relative to control; assay type: functional
Outline: (§2)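 Single-dose NCI-60 prescreen at 10^-5 M. Cells in RPMI 1640 with 5% FBS and 2 mM L-glutamine, seeded 5,000–40,000 cells/well with 24 h preincubation, then drug exposure for 48 h at 37 °C under 5% CO2. Growth read by SRB staining of TCA-fixed cells at 515 nm against time-zero and untreated controls. Negative growth values denote cell kill.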

[5] = tested on: CCRF-CEM; test: Antiproliferative activity against human CCRF-CEM cells assessed as cell growth inhibition at 10 uM incubated for 48 hrs by sulforhodamine B assay relative to control; assay type: functional; outline: as §2
[6] = tested on: UO-31; test: Antiproliferative activity against human UO-31 cells assessed as cell growth inhibition at 10 uM incubated for 48 hrs by sulforhodamine B assay relative to control; assay type: functional; outline: as §1
[7] = tested on: HCT-15; test: Antiproliferative activity against human HCT-15 cells assessed as cell growth inhibition at 10 uM incubated for 48 hrs by sulforhodamine B assay relative to control; assay type: functional
Outline: (§3)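 NCI-60 one-dose prescreen at 10^-5 M. Cells grown in RPMI 1640 with 5% FBS and 2 mM glutamine, preincubated 24 h, then exposed 48 h at 37 °C. Adherent lines TCA-fixed, SRB-stained, A515 read. Growth percent relative to time-zero and control; negative values mean cell kill.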

[8] = tested on: PC-3; test: Antiproliferative activity against human PC-3 cells assessed as cell growth inhibition at 10 uM incubated for 48 hrs by sulforhodamine B assay relative to control; assay type: functional; outline: as §1
[9] = tested on: SNB-75; test: Antiproliferative activity against human SNB-75 cells assessed as cell growth inhibition at 10 uM incubated for 48 hrs by sulforhodamine B assay relative to control; assay type: functional; outline: as §1
[10] = tested on: HL-60; test: Antiproliferative activity against human HL-60 cells assessed as cell growth inhibition at 10 uM incubated for 48 hrs by sulforhodamine B assay relative to control; assay type: functional; outline: as §3
[11] = tested on: 786-0; test: Antiproliferative activity against human 786-0 cells assessed as cell growth inhibition at 10 uM incubated for 48 hrs by sulforhodamine B assay relative to control; assay type: functional; outline: as §2
[12] = tested on: MDA-MB-468; test: Antiproliferative activity against human MDA-MB-468 cells assessed as cell growth inhibition at 10 uM incubated for 48 hrs by sulforhodamine B assay relative to control; assay type: functional; outline: as §1
[13] = tested on: T47D; test: Antiproliferative activity against human T47D cells assessed as cell growth inhibition at 10 uM incubated for 48 hrs by sulforhodamine B assay relative to control; assay type: functional; outline: as §1
[14] = tested on: A498; test: Antiproliferative activity against human A498 cells assessed as cell growth inhibition at 10 uM incubated for 48 hrs by sulforhodamine B assay relative to control; assay type: functional; outline: as §2
[15] = tested on: KM12; test: Antiproliferative activity against human KM12 cells assessed as cell growth inhibition at 10 uM incubated for 48 hrs by sulforhodamine B assay relative to control; assay type: functional; outline: as §1
[16] = tested on: DU-145; test: Antiproliferative activity against human DU-145 cells assessed as cell growth inhibition at 10 uM incubated for 48 hrs by sulforhodamine B assay relative to control; assay type: functional; outline: as §3
[17] = tested on: UACC-62; test: Antiproliferative activity against human UACC-62 cells assessed as cell growth inhibition at 10 uM incubated for 48 hrs by sulforhodamine B assay relative to control; assay type: functional; outline: as §1
[18] = tested on: MOLT-4; test: Antiproliferative activity against human MOLT-4 cells assessed as cell growth inhibition at 10 uM incubated for 48 hrs by sulforhodamine B assay relative to control; assay type: functional; outline: as §1
[19] = tested on: A549; test: Antiproliferative activity against human A549 cells assessed as cell growth inhibition at 10 uM incubated for 48 hrs by sulforhodamine B assay relative to control; assay type: functional; outline: as §2
[20] = tested on: NCI-H522; test: Antiproliferative activity against human NCI-H522 cells assessed as cell growth inhibition at 10 uM incubated for 48 hrs by sulforhodamine B assay relative to control; assay type: functional; outline: as §1
[21] = tested on: SK-MEL-5; test: Antiproliferative activity against human SK-MEL-5 cells assessed as cell growth inhibition at 10 uM incubated for 48 hrs by sulforhodamine B assay relative to control; assay type: functional; outline: as §1
[22] = tested on: U-251; test: Antiproliferative activity against human U-251 cells assessed as cell growth inhibition at 10 uM incubated for 48 hrs by sulforhodamine B assay relative to control; assay type: functional; outline: as §1
[23] = tested on: MDA-MB-231; test: Antiproliferative activity against human MDA-MB-231 cells assessed as cell growth inhibition at 10 uM incubated for 48 hrs by sulforhodamine B assay relative to control; assay type: functional; outline: as §1
[24] = tested on: SR; test: Antiproliferative activity against human SR cells assessed as cell growth inhibition at 10 uM incubated for 48 hrs by sulforhodamine B assay relative to control; assay type: functional; outline: as §1
[25] = tested on: HCT-116; test: Antiproliferative activity against human HCT-116 cells assessed as cell growth inhibition at 10 uM incubated for 48 hrs by sulforhodamine B assay relative to control; assay type: functional; outline: as §3
[26] = tested on: LOX IMVI; test: Antiproliferative activity against human LOX IMVI cells assessed as cell growth inhibition at 10 uM incubated for 48 hrs by sulforhodamine B assay relative to control; assay type: functional; outline: as §1
[27] = tested on: HT-29; test: Antiproliferative activity against human HT-29 cells assessed as cell growth inhibition at 10 uM incubated for 48 hrs by sulforhodamine B assay relative to control; assay type: functional; outline: as §1
[28] = tested on: SN12C; test: Antiproliferative activity against human SN12C cells assessed as cell growth inhibition at 10 uM incubated for 48 hrs by sulforhodamine B assay relative to control; assay type: functional; outline: as §1
[29] = n-Octanol/phosphate buffer partition coefficient, logP of the compound at pH 7.4 incubated for 85 mins by shake-flask method; assay type: physicochemical
Outline: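 Octanol–water partition by shake-flask: n-octanol with 0.15 M phosphate buffer pH 7.4 at 10:1 volumes. Buffer-phase absorbance read before mixing, then shaken 50 min and centrifuged at 2500 rpm for 35 min. Buffer absorbance read again; P = (Ai−Af)/Af × Vw/Vo.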

[30] = tested on: NCI-H23; test: Antiproliferative activity against human NCI-H23 cells assessed as cell growth inhibition at 10 uM incubated for 48 hrs by sulforhodamine B assay relative to control; assay type: functional; outline: as §1
[31] = tested on: NCI-H460; test: Antiproliferative activity against human NCI-H460 cells assessed as cell growth inhibition at 10 uM incubated for 48 hrs by sulforhodamine B assay relative to control; assay type: functional; outline: as §1
[32] = tested on: NCI-H226; test: Antiproliferative activity against human NCI-H226 cells assessed as cell growth inhibition at 10 uM incubated for 48 hrs by sulforhodamine B assay relative to control; assay type: functional; outline: as §1
[33] = tested on: HOP-92; test: Antiproliferative activity against human HOP-92 cells assessed as cell growth inhibition at 10 uM incubated for 48 hrs by sulforhodamine B assay relative to control; assay type: functional; outline: as §3
[34] = tested on: RXF 393; test: Antiproliferative activity against human RXF 393 cells assessed as cell growth inhibition at 10 uM incubated for 48 hrs by sulforhodamine B assay relative to control; assay type: functional; outline: as §1
[35] = tested on: SNB-19; test: Antiproliferative activity against human SNB-19 cells assessed as cell growth inhibition at 10 uM incubated for 48 hrs by sulforhodamine B assay relative to control; assay type: functional; outline: as §1
[36] = tested on: TK-10; test: Antiproliferative activity against human TK-10 cells assessed as cell growth inhibition at 10 uM incubated for 48 hrs by sulforhodamine B assay relative to control; assay type: functional; outline: as §1
[37] = tested on: Hs-578T; test: Antiproliferative activity against human Hs-578T cells assessed as cell growth inhibition at 10 uM incubated for 48 hrs by sulforhodamine B assay relative to control; assay type: functional; outline: as §1
[38] = tested on: SK-MEL-2; test: Antiproliferative activity against human SK-MEL-2 cells assessed as cell growth inhibition at 10 uM incubated for 48 hrs by sulforhodamine B assay relative to control; assay type: functional; outline: as §1
[39] = tested on: HCC 2998; test: Antiproliferative activity against human HCC 2998 cells assessed as cell growth inhibition at 10 uM incubated for 48 hrs by sulforhodamine B assay relative to control; assay type: functional; outline: as §3
[40] = tested on: ACHN; test: Antiproliferative activity against human ACHN cells assessed as cell growth inhibition at 10 uM incubated for 48 hrs by sulforhodamine B assay relative to control; assay type: functional; outline: as §2
[41] = tested on: SF-539; test: Antiproliferative activity against human SF-539 cells assessed as cell growth inhibition at 10 uM incubated for 48 hrs by sulforhodamine B assay relative to control; assay type: functional; outline: as §1
[42] = tested on: IGROV-1; test: Antiproliferative activity against human IGROV-1 cells assessed as cell growth inhibition at 10 uM incubated for 48 hrs by sulforhodamine B assay relative to control; assay type: functional; outline: as §1

## c1csc(-c2cn3ccnc3c(-c3ccc4ncn(C5CCCCC5)c4c3)n2)c1
[1]
  inhibition at 10 µM: 26.9%
[2]
  inhibition at 10 µM: 52.3%
[3]
  inhibition at 10 µM: 9.34%
[4]
  inhibition at 10 µM: 12.2%
[5]
  inhibition at 10 µM: 46.4%
[6]
  inhibition at 10 µM: 10.9%
[7]
  inhibition at 10 µM: 2.33%
[8]
  inhibition at 10 µM: 49.1%
[9]
  inhibition at 10 µM: 8.13%
[10]
  inhibition at 10 µM: 26.6%
[11]
  inhibition at 10 µM: 4.1%
[12]
  inhibition at 10 µM: 15.1%
[13]
  inhibition at 10 µM: 70.3%
[14]
  inhibition at 10 µM: 25%
[15]
  inhibition at 10 µM: 4.89%
[16]
  inhibition at 10 µM: 5.07%
[17]
  inhibition at 10 µM: 24.8%
[18]
  inhibition at 10 µM: 30.8%
[19]
  inhibition at 10 µM: 5.33%
[20]
  inhibition at 10 µM: 13.2%
[21]
  inhibition at 10 µM: 8.05%
[22]
  inhibition at 10 µM: 3.92%
[23]
  inhibition at 10 µM: 10.8%
[24]
  inhibition at 10 µM: 27.2%
[25]
  inhibition at 10 µM: 21.1%
[26]
  inhibition at 10 µM: 1.07%
[27]
  inhibition at 10 µM: 0.09%
[28]
  inhibition at 10 µM: 2.84%
[29]
  logD at 1.417 h: 1.38
[30]
  inhibition at 10 µM: 5.95%
[31]
  inhibition at 10 µM: 1.3%
[32]
  inhibition at 10 µM: 17.1%
[33]
  inhibition at 10 µM: 32.5%

## c1cn2cc(-c3ccsc3)nc(-c3ccc4ncn(C5CCCCC5)c4c3)c2n1
[1]
  inhibition at 10 µM: 22%
[34]
  inhibition at 10 µM: 8.63%
[2]
  inhibition at 10 µM: 37.9%
[3]
  inhibition at 10 µM: 12.1%
[35]
  inhibition at 10 µM: 0.39%
[5]
  inhibition at 10 µM: 29.2%
[6]
  inhibition at 10 µM: 23.1%
[7]
  inhibition at 10 µM: 1.37%
[8]
  inhibition at 10 µM: 19.9%
[10]
  inhibition at 10 µM: 18.4%
[36]
  inhibition at 10 µM: 3.37%
[11]
  inhibition at 10 µM: 6.35%
[37]
  inhibition at 10 µM: 5.56%
[12]
  inhibition at 10 µM: 21.8%
[13]
  inhibition at 10 µM: 63.7%
[14]
  inhibition at 10 µM: 20.1%
[15]
  inhibition at 10 µM: 15.4%
[16]
  inhibition at 10 µM: 1.36%
[38]
  inhibition at 10 µM: 3.68%
[17]
  inhibition at 10 µM: 18.4%
[18]
  inhibition at 10 µM: 30%
[19]
  inhibition at 10 µM: 3.97%
[39]
  inhibition at 10 µM: 2.18%
[20]
  inhibition at 10 µM: 10.2%
[21]
  inhibition at 10 µM: 25%
[22]
  inhibition at 10 µM: 6.09%
[23]
  inhibition at 10 µM: 1.35%
[24]
  inhibition at 10 µM: 14.3%
[25]
  inhibition at 10 µM: 13.3%
[40]
  inhibition at 10 µM: 5.76%
[26]
  inhibition at 10 µM: 4.9%
[27]
  inhibition at 10 µM: 5.68%
[41]
  inhibition at 10 µM: 6.29%
[29]
  logD at 1.417 h: 1.81
[30]
  inhibition at 10 µM: 10%
[32]
  inhibition at 10 µM: 6.34%
[33]
  inhibition at 10 µM: 27.8%
[42]
  inhibition at 10 µM: 1.51%

Source: ChEMBL document CHEMBL5247578, “Effective synthesis of benzimidazoles-imidazo[1,2-a]pyrazine conjugates: A comparative study of mono-and bis-benzimidazoles for antitumor activity” (Eur J Med Chem, 2019)
